Experimental findings from ChEMBL document CHEMBL2413053, “3'-Oxo-, amino-, thio- and sulfone-acetic acid modified thymidines: effect of increased acidity on ribonuclease A inhibition” (Bioorg Med Chem, 2013) are described below.

Active and inactive are the calls of the source. The rule behind the calls is not given here.

The target in assay [1] is T1, Ribonuclease pancreatic (Bos taurus) (UniProt P61823).
T1 sequence (whole entry): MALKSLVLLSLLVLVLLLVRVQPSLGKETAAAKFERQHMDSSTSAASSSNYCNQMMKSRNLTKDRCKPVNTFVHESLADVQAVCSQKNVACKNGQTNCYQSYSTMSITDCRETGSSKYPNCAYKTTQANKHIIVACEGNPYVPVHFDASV
The assay can be described thus: Inhibition of bovine pancreatic RNase A assessed as degradation of tRNA at 0.07 to 0.20 mM incubated for 3 hrs prior to tRNA addition measured after 30 mins by agarose gel electrophoresis. An outline of the steps:
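RNase A (1.51 μM stock) preincubated 3 h with compound at 0.07, 0.14 and 0.20 mM in 100 μL. Aliquot then mixed 1:1 with tRNA (5.0 mg/mL, freshly dissolved in RNase-free water) and held 30 min. Sample buffer with glycerol and bromophenol blue was added. Run on 1.1% agarose gel in 0.04 M TAE, pH 8.0. Residual tRNA seen by ethidium bromide staining under UV.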

The target in the next assay is T2, Ribonuclease pancreatic (Bos taurus, UniProt P61823).
T2 sequence (P61823 whole entry): T1 sequence (whole entry)
In words: Reversible competitive inhibition of bovine pancreatic RNase A using 2',3'-cCMP as substrate by Lineweaver-Burk plot analysis. The method in brief:
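Spectrophotometric RNase A assay in 0.1 M Mes–NaOH, pH 6.0, with 0.1 M NaCl, using 2',3'-cCMP as substrate at varied concentrations. Two fixed inhibitor concentrations were run plus a no-inhibitor set. Ki was derived from initial velocities by Lineweaver–Burk analysis.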

In assay [2] the target is T1, Ribonuclease pancreatic (Bos taurus). In words: Inhibition of bovine pancreatic RNase A assessed as degradation of tRNA at 0.35 mM incubated for 2 hrs prior to tRNA addition measured after 30 mins by precipitation assay. The method in brief: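 RNase A (1.31 μM) preincubated with compound (0.35 mM) 2 h at 37 °C; aliquot then mixed with tRNA (5 mg/mL) in Tris–HCl pH 7.5 with 5 mM EDTA and 0.5 mg/mL HSA, 30 min at 25 °C. Quenched with ice-cold 1.14 M perchloric acid/6 mM uranyl acetate, 30 min on ice, centrifuged; diluted supernatant A260 compared with control.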

The target is the same in assay [3]. The following applies: 0.05 to 0.20 mM.
Assay [4] shares this target. In words: Inhibition of bovine pancreatic RNase A assessed as degradation of tRNA at 0.06 to 0.24 mM incubated for 3 hrs prior to tRNA addition measured after 30 mins by agarose gel electrophoresis. The method in brief: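 RNase A (1.26 μM stock) preincubated 3 h with compound at 0.06, 0.12, 0.18 and 0.24 mM in 100 μL. Aliquot then mixed with tRNA (5.0 mg/mL, freshly dissolved in RNase-free water) for 30 min. Run on 1.1% agarose gel in 0.04 M TAE, pH 8.0. Residual tRNA visualized by ethidium bromide staining under UV.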

Assay [5] has the same target. Particulars: 0.05 to 0.24 mM.

As to `COC(=O)CS(=O)(=O)C[C@H]1O[C@@H](n2cc(C)c(=O)[nH]c2=O)C[C@@H]1O`, in assay [1], the inhibition (in general, the relative decrease from the control value, in per cent) is “Active”. Moreover, the inhibition constant (Ki) (commonly the equilibrium dissociation constant of an inhibitor or competing ligand from its target) at Ribonuclease pancreatic was 202 µM. Moreover, the inhibition in assay [2] was 14%.

Regarding `COC(=O)CS(=O)(=O)[C@H]1C[C@H](n2cc(C)c(=O)[nH]c2=O)O[C@@H]1CO`, the inhibition entry in assay [1] was “Active”. On Ribonuclease pancreatic, the affinity corresponds to a Ki of 140 µM. Besides, in assay [2], the inhibition worked out at 18%.

On to `COC(=O)CSC[C@H]1O[C@@H](n2cc(C)c(=O)[nH]c2=O)C[C@H]1SCC(=O)OC`, for which the inhibition result in assay [1] is “Active”. The inhibition in assay [2] amounted to 5%.

Consider `Cc1cn([C@H]2C[C@H](S(=O)(=O)CC(=O)O)[C@@H](CS(=O)(=O)CC(=O)O)O2)c(=O)[nH]c1=O`, for which the inhibition result in assay [3] is “Active”. This molecule showed a Ki on Ribonuclease pancreatic of 25 µM. Also, in assay [2], the inhibition turned out to be 35%.

On to `CCOC(=O)CN[C@H]1C[C@H](n2cc(C)c(=O)[nH]c2=O)O[C@@H]1CO`, for which the inhibition result in assay [1] was “Active”. At Ribonuclease pancreatic, the affinity, expressed as Ki, was 504 µM. Besides, the inhibition in assay [2] was determined as 7%.

On to `Cc1cn([C@H]2C[C@H](SCC(=O)O)[C@@H](CO)O2)c(=O)[nH]c1=O`, for which, in assay [1], the inhibition result was “Active”. Moreover, the Ki at Ribonuclease pancreatic was found to be 169 µM. For the same molecule, in assay [2], the inhibition turned out to be 17%.

`Cc1cn([C@H]2C[C@H](SCC(=O)O)[C@@H](CSCC(=O)O)O2)c(=O)[nH]c1=O`: the inhibition entry in assay [4] was “Active”. This molecule displayed a Ki on Ribonuclease pancreatic of 93 µM. Also, the inhibition in assay [2] came to 18%.

In the case of `COC(=O)CS(=O)(=O)C[C@H]1O[C@@H](n2cc(C)c(=O)[nH]c2=O)C[C@H]1S(=O)(=O)CC(=O)OC`, the inhibition result in assay [1] was “Active”. The molecule also registered a Ki on Ribonuclease pancreatic of 242 µM. Besides, in assay [2], the inhibition is 12%.

In the case of `Cc1cn([C@H]2C[C@@H](SCC(=O)O)[C@@H](CSCC(=O)O)O2)c(=O)[nH]c1=O`, at Ribonuclease pancreatic, the inhibitory constant (Ki) turned out to be 108 µM. In assay [2], the inhibition was 16%.

`COC(=O)CS(=O)(=O)C[C@H]1O[C@@H](n2cc(C)c(=O)[nH]c2=O)C[C@@H]1S(=O)(=O)CC(=O)OC`: the inhibition entry in assay [1] is “Active”. The Ki at Ribonuclease pancreatic is 267 µM. Further, in assay [2], the inhibition turned out to be 15%.

In the case of `Cc1cn([C@H]2C[C@H](S(=O)(=O)CC(=O)O)[C@@H](CO)O2)c(=O)[nH]c1=O`, the inhibition entry in assay [4] was “Active”. For the same molecule, on Ribonuclease pancreatic, the affinity corresponds to a Ki of 88 µM. The inhibition in assay [2] stood at 25%.

For `Cc1cn([C@H]2C[C@H](O)[C@@H](CS(=O)(=O)CC(=O)O)O2)c(=O)[nH]c1=O`, the inhibition result in assay [4] is “Active”. The Ki on Ribonuclease pancreatic worked out at 95 µM. Besides, the inhibition in assay [2] is 22%.

Regarding `COC(=O)CS[C@H]1C[C@H](n2cc(C)c(=O)[nH]c2=O)O[C@@H]1CO`, the inhibition entry in assay [1] was “Active”. In addition, the affinity on Ribonuclease pancreatic corresponds to a Ki of 757 µM. Further, in assay [2], the inhibition came out at 3%.

Turning to `Cc1cn([C@H]2C[C@H](OCC(=O)O)[C@@H](CO)O2)c(=O)[nH]c1=O`, in assay [1], the inhibition result was “Active”. This molecule returned a Ki at Ribonuclease pancreatic of 267 µM. Moreover, the inhibition in assay [2] was determined as 13%.

Regarding `Cc1cn([C@H]2C[C@H](NCC(=O)O)[C@@H](CO)O2)c(=O)[nH]c1=O`, the inhibition entry in assay [1] was “Active”. The molecule further yielded an inhibition constant (Ki) on Ribonuclease pancreatic of 186 µM. Moreover, the inhibition in assay [2] is 19%.

Consider `Cc1cn([C@H]2C[C@@H](S(=O)(=O)CC(=O)O)[C@@H](CS(=O)(=O)CC(=O)O)O2)c(=O)[nH]c1=O`, for which, in assay [5], the inhibition result is “Active”. Affinity on Ribonuclease pancreatic was put at a Ki of 39 µM. Moreover, the inhibition in assay [2] was determined as 33%.
